tested on: not listed separately; assay: Cytotoxicity against HEK cells after 44 hrs by MTT assay; format: cell-based; settings: Homo sapiens, HEK293, 44 h
Outline: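 Transformed human kidney epithelial (Graham) cells kept at 37 °C in 5% CO₂. Trypsinized cells at 0.5 million cells/ml plated with compounds for 44 h, then 2 mM MTT for a further 4 h. Formazan dissolved in DMSO, absorbance 540 nm with 690 nm reference, % viability vs controls. Three independent experiments.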

Row | Structure (SMILES) | IC50 [nM]
1 | Clc1ccc(C2ON=C(c3cccc(Cl)c3)O2)cc1 (stereo unspecified) | > 100000
2 | Cc1ccc(C2ON=C(c3cccc(Cl)c3)O2)cc1 (stereo unspecified) | > 100000
3 | CC1(c2ccccn2)ON=C(c2ccc(Cl)cc2)O1 (stereo unspecified) | > 100000
4 | CCC1(c2cccc(Br)c2)ON=C(c2ccccc2Cl)O1 (stereo unspecified) | > 100000
5 | CCc1ccc(C2ON=C(c3ccc(Cl)cc3)O2)cc1 (stereo unspecified) | > 100000
6 | Clc1cccc(C2=NOC(c3ccccc3Cl)O2)c1 (stereo unspecified) | > 100000
7 | Cc1ncc([N+](=O)[O-])n1CCO [METRONIDAZOLE] | > 100000
8 | CCc1ccc(C2ON=C(c3cccc(Cl)c3)O2)cc1 (stereo unspecified) | > 100000
9 | CC1(c2cccc(Br)c2)ON=C(c2ccc(Cl)cc2)O1 (stereo unspecified) | > 100000
10 | Clc1ccc(C2=NOC(c3ccc(Cl)c(Cl)c3)O2)cc1 (stereo unspecified) | > 100000
11 | CC1(c2ccccn2)ON=C(c2cccc(Cl)c2)O1 (stereo unspecified) | > 100000
12 | CC1(c2ccc(Cl)cc2)ON=C(c2cccc(Cl)c2)O1 (stereo unspecified) | > 100000
13 | Clc1ccc(C2ON=C(c3ccccc3Cl)O2)cc1Cl (stereo unspecified) | > 100000
14 | Clc1ccc(C2ON=C(c3ccccc3Cl)O2)cc1 (stereo unspecified) | > 100000
15 | Cc1ccc(C2ON=C(c3ccccc3Cl)O2)cc1 (stereo unspecified) | > 100000
16 | Clc1ccc(C2=NOC(c3ccc(Cl)cc3)O2)cc1 (stereo unspecified) | > 100000
17 | Cc1ccc(C2ON=C(c3ccc(Cl)cc3)O2)cc1 (stereo unspecified) | > 100000

Row | Structure (SMILES) | IC50 [nM]
18 | Clc1ccccc1C1=NOC(c2ccccc2Cl)O1 (stereo unspecified) | > 100000
19 | Clc1cccc(C2=NOC(c3cccc(Cl)c3)O2)c1 (stereo unspecified) | > 100000
20 | CC1(c2ccc(Cl)cc2)ON=C(c2ccccc2Cl)O1 (stereo unspecified) | > 100000
21 | CCC1(c2cccc(Cl)c2)ON=C(c2ccc(Cl)cc2)O1 (stereo unspecified) | > 100000
22 | CCC1(c2cccc(Cl)c2)ON=C(c2ccccc2Cl)O1 (stereo unspecified) | > 100000
23 | Clc1cccc(C2=NOC(c3ccc(Cl)c(Cl)c3)O2)c1 (stereo unspecified) | > 100000
24 | CCc1ccc(C2ON=C(c3ccccc3Cl)O2)cc1 (stereo unspecified) | > 100000
25 | Clc1ccc(C2=NOC(c3cccc(Cl)c3)O2)cc1 (stereo unspecified) | > 100000
26 | CCC1(c2cccc(Br)c2)ON=C(c2ccc(Cl)cc2)O1 (stereo unspecified) | > 100000
27 | CCC1(c2cccc(Cl)c2)ON=C(c2cccc(Cl)c2)O1 (stereo unspecified) | > 100000
28 | CC1(c2cccc(Br)c2)ON=C(c2cccc(Cl)c2)O1 (stereo unspecified) | > 100000
29 | Clc1cccc(C2ON=C(c3ccccc3Cl)O2)c1 (stereo unspecified) | > 100000
30 | CCC1(c2cccc(Br)c2)ON=C(c2cccc(Cl)c2)O1 (stereo unspecified) | > 100000
31 | CC1(c2ccc(Cl)cc2)ON=C(c2ccc(Cl)cc2)O1 (stereo unspecified) | > 100000
32 | CC1(c2cccc(Br)c2)ON=C(c2ccccc2Cl)O1 (stereo unspecified) | > 100000
33 | Clc1ccc(C2=NOC(c3ccccc3Cl)O2)cc1 (stereo unspecified) | > 100000
34 | CC1(c2ccccn2)ON=C(c2ccccc2Cl)O1 (stereo unspecified) | > 100000

tested on: not listed separately; assay: Safety index, ratio of IC50 for HEK cells to IC50 for Entamoeba histolytica HM-1:IMSS; format: toxicity, cell-based, HEK293; settings: human, HEK cells (versus Entamoeba histolytica HM-1:IMSS); read-out: Ratio IC50

Row | Structure (SMILES) | selectivity ratio
35 | Clc1ccc(C2ON=C(c3cccc(Cl)c3)O2)cc1 (stereo unspecified) | > 141
36 | Cc1ccc(C2ON=C(c3cccc(Cl)c3)O2)cc1 (stereo unspecified) | > 55.5
37 | CC1(c2ccccn2)ON=C(c2ccc(Cl)cc2)O1 (stereo unspecified) | > 63.3
38 | CCC1(c2cccc(Br)c2)ON=C(c2ccccc2Cl)O1 (stereo unspecified) | > 55.5
39 | CCc1ccc(C2ON=C(c3ccc(Cl)cc3)O2)cc1 (stereo unspecified) | > 55.5
40 | Clc1cccc(C2=NOC(c3ccccc3Cl)O2)c1 (stereo unspecified) | > 161
41 | Cc1ncc([N+](=O)[O-])n1CCO [METRONIDAZOLE] | > 55.5
42 | CCc1ccc(C2ON=C(c3cccc(Cl)c3)O2)cc1 (stereo unspecified) | > 55.5
43 | CC1(c2cccc(Br)c2)ON=C(c2ccc(Cl)cc2)O1 (stereo unspecified) | > 55.5
44 | Clc1ccc(C2=NOC(c3ccc(Cl)c(Cl)c3)O2)cc1 (stereo unspecified) | > 88.5
45 | CC1(c2ccccn2)ON=C(c2cccc(Cl)c2)O1 (stereo unspecified) | > 57.8
46 | CC1(c2ccc(Cl)cc2)ON=C(c2cccc(Cl)c2)O1 (stereo unspecified) | > 55.5
47 | Clc1ccc(C2ON=C(c3ccccc3Cl)O2)cc1Cl (stereo unspecified) | > 124
48 | Clc1ccc(C2ON=C(c3ccccc3Cl)O2)cc1 (stereo unspecified) | > 196
49 | Cc1ccc(C2ON=C(c3ccccc3Cl)O2)cc1 (stereo unspecified) | > 55.5
50 | Clc1ccc(C2=NOC(c3ccc(Cl)cc3)O2)cc1 (stereo unspecified) | > 189
51 | Cc1ccc(C2ON=C(c3ccc(Cl)cc3)O2)cc1 (stereo unspecified) | > 55.5

Row | Structure (SMILES) | selectivity ratio
52 | Clc1ccccc1C1=NOC(c2ccccc2Cl)O1 (stereo unspecified) | > 244
53 | Clc1cccc(C2=NOC(c3cccc(Cl)c3)O2)c1 (stereo unspecified) | > 110
54 | CC1(c2ccc(Cl)cc2)ON=C(c2ccccc2Cl)O1 (stereo unspecified) | > 55.5
55 | CCC1(c2cccc(Cl)c2)ON=C(c2ccc(Cl)cc2)O1 (stereo unspecified) | > 55.5
56 | CCC1(c2cccc(Cl)c2)ON=C(c2ccccc2Cl)O1 (stereo unspecified) | > 55.5
57 | Clc1cccc(C2=NOC(c3ccc(Cl)c(Cl)c3)O2)c1 (stereo unspecified) | > 82.6
58 | CCc1ccc(C2ON=C(c3ccccc3Cl)O2)cc1 (stereo unspecified) | > 55.5
59 | Clc1ccc(C2=NOC(c3cccc(Cl)c3)O2)cc1 (stereo unspecified) | > 116
60 | CCC1(c2cccc(Br)c2)ON=C(c2ccc(Cl)cc2)O1 (stereo unspecified) | > 55.5
61 | CCC1(c2cccc(Cl)c2)ON=C(c2cccc(Cl)c2)O1 (stereo unspecified) | > 55.5
62 | CC1(c2cccc(Br)c2)ON=C(c2cccc(Cl)c2)O1 (stereo unspecified) | > 55.5
63 | Clc1cccc(C2ON=C(c3ccccc3Cl)O2)c1 (stereo unspecified) | > 139
64 | CCC1(c2cccc(Br)c2)ON=C(c2cccc(Cl)c2)O1 (stereo unspecified) | > 55.5
65 | CC1(c2ccc(Cl)cc2)ON=C(c2ccc(Cl)cc2)O1 (stereo unspecified) | > 55.5
66 | CC1(c2cccc(Br)c2)ON=C(c2ccccc2Cl)O1 (stereo unspecified) | > 55.5
67 | Clc1ccc(C2=NOC(c3ccccc3Cl)O2)cc1 (stereo unspecified) | > 208
68 | CC1(c2ccccn2)ON=C(c2ccccc2Cl)O1 (stereo unspecified) | > 61.7

tested on: Entamoeba histolytica; assay: Antiamnesic activity against Entamoeba histolytica HM-1:IMSS after 72 hrs by trypan blue exclusion assay; format: functional, organism-based; settings: not given
Outline: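 Microdilution in TYIS-33 medium, trophozoites counted by haemocytometer with trypan blue viability check, 1.7 × 10⁴ organisms/well. Plates gassed with N₂ 10 min, 37 °C for 72 h. Washed with 0.9% NaCl, methanol-fixed, eosin-stained, dye released with 0.1 N NaOH, OD 490 nm. % inhibition vs log dose, IC50 by linear regression. Metronidazole standard. Three independent experiments.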

Row | Structure (SMILES) | IC50 [nM]
69 | CC1(c2ccccn2)ON=C(c2ccc(Cl)cc2)O1 (stereo unspecified) | 1580
70 | CCC1(c2cccc(Br)c2)ON=C(c2ccccc2Cl)O1 (stereo unspecified) | > 1800
71 | CCc1ccc(C2ON=C(c3ccc(Cl)cc3)O2)cc1 (stereo unspecified) | > 1800
72 | CC1(c2cccc(Br)c2)ON=C(c2ccc(Cl)cc2)O1 (stereo unspecified) | > 1800
73 | CC1(c2ccccn2)ON=C(c2cccc(Cl)c2)O1 (stereo unspecified) | 1730
74 | Clc1ccc(C2ON=C(c3ccccc3Cl)O2)cc1Cl (stereo unspecified) | 810
75 | Clc1ccc(C2ON=C(c3ccccc3Cl)O2)cc1 (stereo unspecified) | 510
76 | Cc1ccc(C2ON=C(c3ccccc3Cl)O2)cc1 (stereo unspecified) | > 1800
77 | Cc1ccc(C2ON=C(c3ccc(Cl)cc3)O2)cc1 (stereo unspecified) | > 1800
78 | Clc1ccccc1C1=NOC(c2ccccc2Cl)O1 (stereo unspecified) | 410
79 | CC1(c2ccc(Cl)cc2)ON=C(c2ccccc2Cl)O1 (stereo unspecified) | > 1800
80 | CCC1(c2cccc(Cl)c2)ON=C(c2ccc(Cl)cc2)O1 (stereo unspecified) | > 1800
81 | CCC1(c2cccc(Cl)c2)ON=C(c2ccccc2Cl)O1 (stereo unspecified) | > 1800
82 | Clc1cccc(C2=NOC(c3ccc(Cl)c(Cl)c3)O2)c1 (stereo unspecified) | 1210
83 | CCc1ccc(C2ON=C(c3ccccc3Cl)O2)cc1 (stereo unspecified) | > 1800
84 | CCC1(c2cccc(Br)c2)ON=C(c2ccc(Cl)cc2)O1 (stereo unspecified) | > 1800
85 | CCC1(c2cccc(Cl)c2)ON=C(c2cccc(Cl)c2)O1 (stereo unspecified) | > 1800
86 | CC1(c2cccc(Br)c2)ON=C(c2cccc(Cl)c2)O1 (stereo unspecified) | > 1800
87 | Clc1cccc(C2ON=C(c3ccccc3Cl)O2)c1 (stereo unspecified) | 720
88 | CCC1(c2cccc(Br)c2)ON=C(c2cccc(Cl)c2)O1 (stereo unspecified) | > 1800
89 | CC1(c2ccc(Cl)cc2)ON=C(c2ccc(Cl)cc2)O1 (stereo unspecified) | > 1800
90 | CC1(c2cccc(Br)c2)ON=C(c2ccccc2Cl)O1 (stereo unspecified) | > 1800
91 | Clc1ccc(C2=NOC(c3ccccc3Cl)O2)cc1 (stereo unspecified) | 480
92 | CC1(c2ccccn2)ON=C(c2ccccc2Cl)O1 (stereo unspecified) | 1620

same assay, conditions: in the assay text read “Antiamoebic” for “Antiamnesic”

Row | Structure (SMILES) | IC50 [nM]
93 | Clc1ccc(C2ON=C(c3cccc(Cl)c3)O2)cc1 (stereo unspecified) | 710
94 | Cc1ccc(C2ON=C(c3cccc(Cl)c3)O2)cc1 (stereo unspecified) | > 1800
95 | Clc1cccc(C2=NOC(c3ccccc3Cl)O2)c1 (stereo unspecified) | 620
96 | CCc1ccc(C2ON=C(c3cccc(Cl)c3)O2)cc1 (stereo unspecified) | > 1800
97 | Clc1ccc(C2=NOC(c3ccc(Cl)c(Cl)c3)O2)cc1 (stereo unspecified) | 1130
98 | CC1(c2ccc(Cl)cc2)ON=C(c2cccc(Cl)c2)O1 (stereo unspecified) | > 1800
99 | Clc1ccc(C2=NOC(c3ccc(Cl)cc3)O2)cc1 (stereo unspecified) | 530
100 | Clc1cccc(C2=NOC(c3cccc(Cl)c3)O2)c1 (stereo unspecified) | 910
101 | Clc1ccc(C2=NOC(c3cccc(Cl)c3)O2)cc1 (stereo unspecified) | 860
